Active and inactive are the calls of the source. The rule behind the calls is not given here.
Experiments:
Toxoplasma gondii [1] = assay: Antiparasitic activity against tachyzoites of Toxoplasma gondii RH type 1 infected in HFF cells incubated for 24 hrs followed by compound washout measured after 72 hrs by beta-galactoside reporter assay; type: functional, organism-based
How it was run: (§1)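 RH type I 2F clone expressing β-gal; compounds from 10 mM DMSO stocks diluted in medium with 1% DMSO. Parasites preincubated with compound 20 min at room temperature, then 5×10^2/well added to confluent HFF in DMEM/10% FBS and centrifuged. Washed with warm PBS after 4 or 24 h, grown to 72 h. Lysed in 1% Triton X-100; 1 mM chlorophenol red-β-D-galactopyranoside, A570.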

Liver microsomes [2] = assay: Half life in rat liver microsomes by LC-MS analysis; type: ADME, Microsome
Toxoplasma gondii [3] = assay: Antiparasitic activity against wild type tachyzoites of Toxoplasma gondii RH type 1 infected in HFF cells incubated for 20 mins prior to inoculation followed by compound washout at 4 hrs measured after 72 hrs by beta-galactoside reporter assay; type: functional, organism-based; conditions: RH type 1, HFF
How it was run: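 Type I RH 2F clone (β-gal) in confluent HFF, DMEM with 10% FBS. Compounds diluted from 10 mM DMSO stock into medium with 1% DMSO (also no-compound control). Parasites preincubated 20 min at room temperature with compound, 5×10^2/well added, spun ~300 g 5 min. Washed with warm PBS at 4 h, grown to 72 h. Triton X-100 lysis, chlorophenol red-β-D-galactopyranoside, A570. Triplicates; EC50 from variable-slope sigmoidal fit.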

Liver microsomes [4] = assay: Intrinsic clearance in rat liver microsomes assessed per mg of protein after 10 to 60 mins by LC-MS analysis in presence of NADPH; type: ADME, Microsome
[5] = Inhibition of Toxoplasma gondii RH full length CDPK1 expressed in Escherichia coli BL21(DE3) using syntide-2 peptide as substrate after 20 mins by ELISA; type: cell-free
How it was run: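 His-tagged recombinant CDPK1 purified by nickel affinity. Syntide-2-coated plates blocked with 3% BSA. Reaction run 20 min at 30°C in HEPES pH 7.5 with 10 mM MgCl₂, 2.5 mM CaCl₂, 0.1 mM EGTA and 1 mM DTT. Each enzyme used at its half-maximal-activity concentration with ATP at its own Km. Phosphopeptide detected by mAb MS-6E6/HRP-TMB at A450. Triplicates; IC50 from variable-slope sigmoidal fit.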

Toxoplasma gondii [6] = assay: Antiparasitic activity against Toxoplasma gondii type 2 expressing Pru-LUC infected in Balb/c mouse assessed reduction in number of tissue cysts in brain at 5 mg/kg, […] for 10 days measured after 30 days by fluorescently labeled lectin staining based microscopic analysis relative to control; type: functional, organism-based; set-up: dose 5 mg/kg; conditions: type II
Toxoplasma gondii [7] = assay: Antiparasitic activity against trachyzoites of Toxoplasma gondii type 2 expressing Pru-LUC infected in Balb/c mouse assessed as host survival at 5 mg/kg, ip administered for 10 days measured on day 30; conditions: type II
Toxoplasma gondii [8] = assay: Antiparasitic activity against Toxoplasma gondii harboring wild type CDPK1 infected in HFF cells incubated for 20 mins prior to infection followed by compound washout at 1 hr measured after 72 hrs by crystal violet staining method; type: functional, organism-based
How it was run: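 CDPK1-cKO parasites complemented with wild-type CDPK1, grown 72 h with 1 μg/ml ATc and kept in ATc throughout. Parasites pre-incubated 20 min at 37°C in DMEM/10% FBS with compound or 1% DMSO vehicle. 10⁵ per well added to confluent HFF, spun 300g for 2 min, infected 1 h at 37°C, then rinsed 5× with warm PBS. Grown 72 h with ATc; lysis read by crystal violet A570, as % of DMSO control.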

Toxoplasma gondii [9] = assay: Ratio of growth inhibition of Toxoplasma gondii harboring wild type CDPK1 to growth inhibition of Toxoplasma gondii harboring CDPK1 G128M mutant; type: functional
Toxoplasma gondii [10] = assay: Antiparasitic activity against tachyzoites of Toxoplasma gondii RH type 1 infected in HFF cells incubated for 4 hrs followed by compound washout measured after 72 hrs by beta-galactoside reporter assay; type: functional, organism-based; conditions: RH type 1, HFF; how it was run: as §1
Toxoplasma gondii RH [11] = assay: Selectivity ratio of IC50 for Toxoplasma gondii RH CDPK1 G128S mutant to Toxoplasma gondii RH full length CDPK1
Toxoplasma gondii RH [12] = assay: Selectivity ratio of IC50 for Toxoplasma gondii RH CDPK1 G128A mutant to Toxoplasma gondii RH full length CDPK1

For `CCc1nc(N)nc(N)c1-c1ccc(Cl)cc1`, the Activity (Toxoplasma gondii [1]) was “Active”.

`CC(C)n1nc(C(O)c2cccc(Cl)c2Cl)c2c(N)ncnc21` (stereo not drawn) gave a t1/2 (Liver microsomes [2]) of 20.2 min, an EC50 (Toxoplasma gondii [3]) of 9.46 µM and a CLint (Liver microsomes [4]) of 68 µL/min/mg. For the same molecule, the IC50 [5] was 0.2 µM.

Molecule `CC(C)(C)n1nc(Cc2ccc(F)c(Cl)c2)c2c(N)ncnc21` has a t1/2 (Liver microsomes [2]) of 4 min, an EC50 (Toxoplasma gondii [3]) of 0.41 µM and a CLint (Liver microsomes [4]) greater than 350 µL/min/mg. For the same molecule, the IC50 [5] was 0.00847 µM.

Work on `CC(C)(C)n1nc(-c2cccc(OCc3ccccc3)c2)c2c(N)ncnc21` yielded an EC50 (Toxoplasma gondii [3]) of 11.6 µM and an IC50 [5] of 0.374 µM.

In the case of `CC(C)(C)n1nc(Cc2cc(F)cc(F)c2)c2c(N)ncnc21`, the EC50 (Toxoplasma gondii [3]) is reported as 0.61 µM, the Activity (Toxoplasma gondii [6]) is reported as “Active” and the Activity (Toxoplasma gondii [7]) is reported as “Active”.

For `CC(C)n1nc(Cc2cccc(Cl)c2F)c2c(N)ncnc21`, the EC50 (Toxoplasma gondii [3]) was 1.4 µM and the IC50 [5] was 0.00143 µM.

With `CC(C)n1nc(Cc2cc(F)cc(F)c2)c2c(N)ncnc21` the EC50 (Toxoplasma gondii [3]) was 2.07 µM and the IC50 [5] was 0.0508 µM.

With `CC(C)(C)n1nc(Cc2ccc3ccccc3c2)c2c(N)ncnc21` the EC50 (Toxoplasma gondii [3]) was 1.94 µM and the IC50 [5] was 0.0354 µM.

For `CC(C)(C)n1nc(Cc2cccc(Cl)c2)c2c(N)ncnc21`, the EC50 (Toxoplasma gondii [3]) was 0.03 µM, the Activity (Toxoplasma gondii [8]) was “Active” and the Activity (Toxoplasma gondii [6]) was “Active”. For the same molecule, the Activity (Toxoplasma gondii [7]) was “Active”.

With `CC(C)(C)n1nc(-c2ccc3c(c2)OCO3)c2c(N)ncnc21` the EC50 (Toxoplasma gondii [3]) was 0.62 µM and the IC50 [5] was 0.0138 µM.

Work on `CC(C)n1nc(Cc2cccc(Cl)c2Cl)c2c(N)ncnc21` yielded a t1/2 (Liver microsomes [2]) of 7 min, an EC50 (Toxoplasma gondii [3]) of 0.25 µM and a CLint (Liver microsomes [4]) of 190 µL/min/mg. The Activity (Toxoplasma gondii [8]) was “Active”, the Activity (Toxoplasma gondii [6]) was “Active” and the Activity (Toxoplasma gondii [7]) was “Active”. For the same molecule, the IC50 [5] was 0.00238 µM and the Ratio (Toxoplasma gondii [9]) was 100.

For `CC(C)(C)n1nc(-c2cccc3ccccc23)c2c(N)ncnc21`, the EC50 (Toxoplasma gondii [3]) was 0.7 µM.

`CC(C)n1nc(Cc2cc(Cl)ccc2F)c2c(N)ncnc21` showed an EC50 (Toxoplasma gondii [3]) of 6.73 µM and an IC50 [5] of 0.0924 µM.

Molecule `CC(C)n1nc(Cc2ccc(F)c(Cl)c2)c2c(N)ncnc21` has an EC50 (Toxoplasma gondii [3]) of 0.56 µM and an IC50 [5] of 0.0131 µM.

`CC(C)(C)n1nc(Cc2cccc(Cl)c2F)c2c(N)ncnc21` gave a t1/2 (Liver microsomes [2]) of 2.5 min, an EC50 (Toxoplasma gondii [3]) of 0.36 µM and a CLint (Liver microsomes [4]) greater than 350 µL/min/mg. The IC50 [5] was 0.00737 µM.

In the case of `Cc1cccc(Cc2nn(C(C)(C)C)c3ncnc(N)c23)c1`, the EC50 (Toxoplasma gondii [3]) is reported as 0.11 µM, the EC50 (Toxoplasma gondii [10]) is reported as 0.1 µM and the Activity (Toxoplasma gondii [8]) is reported as “Active”. The Activity (Toxoplasma gondii [6]) was “Active”, the Activity (Toxoplasma gondii [7]) was “Active” and the Ratio IC50 (Toxoplasma gondii RH [11]) was 5.6. For the same molecule, the IC50 [5] was 0.00399 µM, the Ratio (Toxoplasma gondii [9]) was 100 and the Ratio IC50 (Toxoplasma gondii RH [12]) was 3.

For `CC(C)(C)c1ccc(-c2nn(C(C)(C)C)c3ncnc(N)c23)cc1`, the EC50 (Toxoplasma gondii [3]) was 3.77 µM and the IC50 [5] was 1.31 µM.

Molecule `CC(C)(C)n1nc(Cc2cccc(Br)c2)c2c(N)ncnc21` has a t1/2 (Liver microsomes [2]) of 3 min, an EC50 (Toxoplasma gondii [3]) of 0.38 µM and a CLint (Liver microsomes [4]) greater than 350 µL/min/mg. The IC50 [5] was 0.00964 µM.

`CC(C)n1nc(Cc2cc(F)cc(Cl)c2)c2c(N)ncnc21` showed a t1/2 (Liver microsomes [2]) of 2.4 min, an EC50 (Toxoplasma gondii [3]) of 0.18 µM and a CLint (Liver microsomes [4]) greater than 350 µL/min/mg. The Activity (Toxoplasma gondii [8]) was “Active”, the IC50 [5] was 0.00459 µM and the Ratio (Toxoplasma gondii [9]) was 100.

Work on `CC(C)(C)n1nc(-c2cccc(OCc3c(Cl)cccc3Cl)c2)c2c(N)ncnc21` yielded an EC50 (Toxoplasma gondii [3]) of 4.53 µM and an IC50 [5] of 2.47 µM.

`CC(C)(C)n1nc(Cc2cccc(Cl)c2Cl)c2c(N)ncnc21` showed an EC50 (Toxoplasma gondii [3]) of 0.38 µM and an IC50 [5] of 0.00338 µM.

In the case of `CC(C)(C)n1nc(-c2cccc(Oc3ccccc3)c2)c2c(N)ncnc21`, the EC50 (Toxoplasma gondii [3]) is reported as 1.32 µM and the IC50 [5] is reported as 0.0267 µM.

With `CC(C)(C)n1nc(Cc2cc(F)cc(Cl)c2)c2c(N)ncnc21` the EC50 (Toxoplasma gondii [3]) was 0.43 µM and the IC50 [5] was 0.0132 µM.

With `CC(C)(C)n1nc(Cc2cccc3ccccc23)c2c(N)ncnc21` the EC50 (Toxoplasma gondii [3]) was 1.31 µM.

With `CC(C)(C)n1nc(Cc2cccc(I)c2)c2c(N)ncnc21` the EC50 (Toxoplasma gondii [3]) was 1.12 µM and the IC50 [5] was 0.0129 µM.

Molecule `CC(C)(C)n1nc(Cc2cc(Cl)ccc2F)c2c(N)ncnc21` has a t1/2 (Liver microsomes [2]) of 5.5 min, an EC50 (Toxoplasma gondii [3]) of 0.92 µM and a CLint (Liver microsomes [4]) of 250 µL/min/mg. For the same molecule, the IC50 [5] was 0.0125 µM.

`CC(C)n1nc(C(F)c2cccc(Cl)c2Cl)c2c(N)ncnc21` (stereo not drawn) gave a t1/2 (Liver microsomes [2]) of 12.9 min, an EC50 (Toxoplasma gondii [3]) of 2.63 µM and a CLint (Liver microsomes [4]) of 107 µL/min/mg. It also gave an IC50 [5] of 0.0136 µM.
